Sampled rows, rich in hits. Any-hit rate of the full collection: about 2.1%.
APJ agonist – agonists of human APJ apelin receptor. actives 0.11% (n = 330,000). AID 2520. activation, % at 20 µM. CHO-K1 APJ PathHunter beta-arrestin, luminescence; 0% DMSO wells, 100% apelin. P35414;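 active = activation more than six SD over the plate average, tested at 20 µM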;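 note: 0% = DMSO alone and 100% = apelin-13 at 10 nM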
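Test system – PathHunter CHO-K1 APJ (AGTRL-1) beta-arrestin reporter cells · Input – 1000 cells/well · Compound – single test compound dose, 20 µM final, 1% DMSO · Times – compound stimulation 90 min at 25 °C, detection 60 min · Technique – beta-gal luminescence · Read-out basis – APJ–arrestin association signal · Control set – negative DMSO alone, positive Apelin-13 at 10 nM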
EBI2 antag – EBI2 (human) antagonism | EBI2 beta-arrestin recruitment, luminescence, 7a,25-OHC stimulated | inhibition, % at 5 µM | actives 0.81% (n = 360,000) | P32249; in the data active = inhibition above about 38%;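 note: enzyme fragment complementation signal reports receptor beta-arrestin coupling in cells; 0% = agonist plus DMSO wells and 100% = wells without agonist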
Target sequence (P32249 whole entry, looked up, the tested form may be a part): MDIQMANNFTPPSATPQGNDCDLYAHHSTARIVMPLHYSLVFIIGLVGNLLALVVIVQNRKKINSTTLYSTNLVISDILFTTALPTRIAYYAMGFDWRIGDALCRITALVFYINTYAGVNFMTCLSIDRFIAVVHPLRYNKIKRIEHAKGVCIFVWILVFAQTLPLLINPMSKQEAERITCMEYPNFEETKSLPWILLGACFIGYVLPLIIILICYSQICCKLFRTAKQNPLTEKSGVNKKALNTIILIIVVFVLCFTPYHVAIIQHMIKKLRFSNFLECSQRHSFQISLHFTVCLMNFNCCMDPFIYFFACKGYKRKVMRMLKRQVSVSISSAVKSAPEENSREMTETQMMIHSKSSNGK
APJ antagonist – APJ receptor antagonism; CHO-K1 APJ beta-arrestin complementation, luminescence; inhibition, % at 20 µM; actives 0.32% (n = 330,000); P35414;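 active = inhibition above about 40% at 20 µM, limit read from the data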;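 note: cells challenged with 10 nM apelin-13 agonist together with compound; plate controls were apelin-13 plus DMSO wells for no effect and DMSO wells lacking apelin-13 for full effect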
m5-HT2A agonist – agonists of mouse serotonin 5-HT2A receptor (HTR2A); actives 0.66% (n = 360,000); activation, % at 7.6 µM; CHO-K1 mHTR2A beta-arrestin complementation, luminescence; percent of 30 µM serotonin response; AID 624169;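 active = activation above a run cutoff, the mean activation of all tested compounds plus 3 SD, cut at about 14% in these data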;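 note: 0% = plate median of compound wells and 100% = 30 µM serotonin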
CXCR6 block – inhibitors of human CXCR6 receptor; actives 0.36% (n = 360,000); O00574; CHO-K1 PathHunter CXCR6 beta-arrestin, luminescence; AID 602244; inhibition, % at 20 µM; in the data active = inhibition above about 34%, passing the limit was not always enough;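 note: antagonist mode with CXCL16 agonist at 10 nM final; 0% = 10 nM CXCL16 with DMSO and 100% = unstimulated wells without agonist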
Target sequence (O00574 whole entry, looked up): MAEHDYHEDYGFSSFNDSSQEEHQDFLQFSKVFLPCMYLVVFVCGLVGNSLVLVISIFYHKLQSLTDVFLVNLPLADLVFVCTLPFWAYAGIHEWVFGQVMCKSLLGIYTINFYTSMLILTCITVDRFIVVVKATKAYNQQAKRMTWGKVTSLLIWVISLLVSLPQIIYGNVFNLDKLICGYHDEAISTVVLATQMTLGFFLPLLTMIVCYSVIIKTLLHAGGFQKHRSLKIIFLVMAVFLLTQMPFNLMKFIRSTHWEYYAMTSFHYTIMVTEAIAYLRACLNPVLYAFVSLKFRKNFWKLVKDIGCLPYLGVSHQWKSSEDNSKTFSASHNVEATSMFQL
CCR6 antag – antagonists of human CCR6 receptor | P51684 | CHO-K1 CCR6 PathHunter beta-arrestin, luminescence, CCL20-stimulated | inhibition, % at 20 µM | actives 0.49% (n = 340,000) | AID 493098;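 active = compounds whose inhibition of the agonist-driven luminescence signal at 20 µM reaches about 50%, limit read from the data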;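 note: cells stimulated with CCL20 at 14 nM final; plate controls were DMSO with CCL20 for no effect and DMSO without agonist for full effect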
EBI2 conf – confirmation of human EBI2 receptor antagonists; shares compounds with EBI2 antag; EBI2 beta-arrestin luminescence, 7a,25-OHC antagonism; actives 29% (n = 2,400); inhibition, % at 5 µM;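 active = inhibition of at least 50%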
EBI2 ag – counter-screen for EBI2 antagonists: EBI2 agonist activity; AID 652000; EBI2-expressing cells, agonist mode, luminescence, 60 min; 0% vehicle, 100% 7α,25-dihydroxycholesterol control; 2,400 tested, under 10 active; shares compounds with EBI2 antag; activation, % at 5 µM;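 active = activation of at least 50%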
bGal counter – inhibits E. coli beta-galactosidase, counter-screen for EBI2 antagonists | shares compounds with EBI2 antag | purified beta-galactosidase, luminescent Galacton Star, 15 min | inhibition, % at 5 µM | actives 1% (n = 2,400);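 active = replicate-average signal at least 3 plate SD below neutral wells, shown as high inhibition, flagging enzyme-inhibiting false positives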;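 note: 0% = DMSO wells with enzyme and 100% = wells lacking enzyme; higher means stronger loss of beta-gal luminescence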
* = called active by the depositor; nt = not tested or not shown.

SMILES	APJ agonist	EBI2 antag	APJ antagonist	m5-HT2A agonist	CXCR6 block	CCR6 antag	EBI2 conf	EBI2 ag	bGal counter
CCCC1NC(=O)c2cc3ccccc3cc2-n2c1nc1cc(Cl)ccc1c2=O (configuration not stated)	nt	53.2*	nt	-1.2	5.0	nt	50.5*	-0.3	6.1
Cc1cc(=O)c(C(=O)O)cn1-c1ccc(C(C)C)cc1	-1.2	-11.9	9.0	0.6	2.8	3.7	nt	nt	nt
O=C(COc1ccc(Cl)cc1)N1CCN(S(=O)(=O)c2ccccc2)CC1	3.0	86.8*	-8.6	-2.3	-2.0	4.9	67.8*	-0.8	-15.0
Cc1c(CCC(C)C)c(-n2ccnc2C)n2c(nc3ccccc32)c1C#N	3.3	8.8	-4.2	7.3	1.9	1.4	nt	nt	nt
CCOC(=O)N1CCN(C(=O)c2cc3c(s2)-c2ccccc2OC3)CC1	1.0	82.3*	5.7	0.5	6.4	13.8	73.7*	-1.1	-10.1
CCN1CCN(C(=O)/C=C/c2cccc(Cl)c2)CC1	-5.9	75.1*	11.0	-2.9	-3.0	5.5	34.2	1.2	2.5
CC(C)c1ccc(NC(=S)Nc2ccc3cn[nH]c3c2)cc1	0.7	49.8*	-1.2	-1.2	-8.1	8.5	45.0	0.2	6.5
O=S(=O)(CC(O)COc1ccc(Br)cc1)c1ccccc1 (configuration not stated)	-4.5	45.3*	19.4	2.8	-4.5	11.7	18.4	-1.6	-6.5
C=CC[C@@H](CC(=O)N(CCO)Cc1ccccc1)C(=O)N[C@H](COC(=O)[C@@H](CC=C)Cc1ccc(F)cc1)Cc1ccccc1	-4.8	24.4	23.1	-0.4	25.8	33.5	nt	nt	nt
COc1cccc(CNC(=O)CSCC(=O)Nc2cc(C)on2)c1	-1.1	-2.4	21.9	0.3	-0.4	-1.0	nt	nt	nt
Cc1ccc(C)c(NC(=S)N2CCN(c3cccc(C(F)(F)F)c3)CC2)c1	2.0	4.2	2.4	7.3	-0.5	-18.5	nt	nt	nt
COc1ccc([N+](=O)[O-])cc1NC(=S)NC(C)=O	-2.1	-4.0	15.9	0.8	4.0	12.2	nt	nt	nt
O=C(NC12CC3CC(CC(C3)C1)C2)C1CC(=O)N(c2ccc(Br)cc2)C1 (configuration not stated)	-1.1	50.6*	-20.1	-0.4	-6.2	-2.2	32.9	0.7	4.5
COc1ccc(OCC(=O)N2CCN(S(=O)(=O)c3ccc(Cl)cc3)CC2)cc1	-6.7	71.3*	9.0	-1.1	1.3	14.1	58.5*	0.4	5.5
CN(C)C(=O)CCC(=O)N(C)CC1CCCN(CCc2ccc(F)cc2)C1 (configuration not stated)	-2.0	0.6	-11.3	-3.1	1.5	-2.6	nt	nt	nt
Cc1ccc(/C=C/C(=O)c2ccc(N3CCOCC3)cc2)s1	-2.9	64.8*	9.3	-1.4	-1.6	-2.7	43.2	-0.9	-9.2
COc1cc(NS(=O)(=O)c2ccc(NC(C)=O)cc2)nc(OC)n1	1.0	-4.4	9.4	4.3	-4.0	-10.6	nt	nt	nt
Cc1cccc(N2CCN(C(=O)c3ccncc3)CC2C)c1 (configuration not stated)	1.9	5.3	1.8	0.9	-10.0	-3.7	nt	nt	nt
O=C(OCc1cn([C@H]2CN(Cc3cccs3)[C@@H](c3ccccc3)C[C@@H]2O)nn1)c1ccccc1	nt	1.0	nt	-3.7	3.1	nt	nt	nt	nt
CC1=C(C(=O)N2CCOCC2)C(c2ccccc2F)NC(=O)N1 (configuration not stated)	-0.6	-11.0	2.3	0.9	7.3	11.9	nt	nt	nt
COc1cc(/C=C2/SC(=S)N(Cc3ccccc3)C2=O)cc(Cl)c1O	nt	9.1	nt	-0.5	37.1	46.6	nt	nt	nt
CCN(CC)S(=O)(=O)c1ccc(N2CC(C(=O)NCCc3ccc(Cl)cc3)CC2=O)cc1 (configuration not stated)	-3.3	3.2	1.7	-10.0	-3.4	1.2	nt	nt	nt
Fc1ccc(CNC(=S)Nc2ccc(Cl)cc2Cl)cc1	-2.1	-9.6	13.4	0.1	-2.7	-7.2	nt	nt	nt
CC1CCN(C(=O)c2ccc3ccccc3c2)CC1	3.1	46.3*	5.2	-1.5	0.1	26.9	48.1	0.3	-0.6
COc1ccccc1NS(=O)(=O)c1cc(N/C(=N\S(=O)(=O)c2ccccc2)c2ccc(F)cc2)ccc1Cl	0.3	10.6	1.9	-1.9	0.9	19.9	nt	nt	nt
SMILES	APJ agonist	EBI2 antag	APJ antagonist	m5-HT2A agonist	CXCR6 block	CCR6 antag	EBI2 conf	EBI2 ag	bGal counter
O=C(NCc1ccc(F)cc1)C1CCCN(C(=O)Nc2ccc(F)cc2)C1 (configuration not stated)	-1.8	51.5*	12.4	0.6	0.6	1.7	32.6	2.2	1.1
Cc1ccc(SCc2ccc(C(=O)N3CCCC3)cc2)cc1	-1.0	2.6	9.7	-4.0	-10.9	17.2	nt	nt	nt
CCOc1ccc(-c2c(C#N)c(N)nc3sc(C(=O)c4ccccc4)c(N)c23)cc1	-3.8	41.9*	5.3	3.7	14.2	7.8	20.1	0.8	4.4
CN(c1ccc(OCC(=O)OCC(=O)Nc2ccc([N+](=O)[O-])cc2)cc1)S(=O)(=O)c1cccs1	nt	-9.6	nt	-9.5	-18.0	1.3	nt	nt	nt
COCCNc1c2c(nc3c(-c4ccccc4)c(C)nn13)CCC2	2.0	-4.9	-1.5	-4.8	4.1	11.7	nt	nt	nt
COc1ccc(OCC(=O)N2CCN(C(=O)c3ccccc3)CC2)cc1	-4.6	76.8*	-10.5	11.5	-2.9	-3.2	74.2*	-1.0	-19.2
Cc1ccc(C)c(S(=O)(=O)N2CCN(C(=O)c3ccccn3)CC2)c1	-3.3	-2.2	4.3	1.2	0.8	1.4	nt	nt	nt
COc1ccccc1NC(=O)CCC(=O)OCc1cccc([N+](=O)[O-])c1	0.9	-0.6	12.7	-1.9	0.0	2.9	nt	nt	nt
O=C(c1ccco1)N1CCN(Cc2c(Cl)cccc2Cl)CC1	-4.6	-10.2	9.4	-0.9	-2.9	-11.4	nt	nt	nt
Cc1onc(-c2c(Cl)cccc2Cl)c1C(=O)c1c[nH]c(C(=O)NCCCN2CCOCC2)c1	0.2	-5.3	9.5	-6.0	1.5	3.6	nt	nt	nt
COc1ccccc1N1CCN(C(=O)/C=C/c2ccc3c(c2)OCO3)CC1	-1.0	78.4*	3.8	-2.5	-6.9	9.4	55.6*	-0.6	-9.3
COc1cccc(/C=C/C(=O)N2CCN(S(=O)(=O)c3ccccc3)CC2)c1OC	-4.3	44.5*	5.6	-3.6	0.6	7.8	19.8	-0.2	2.8
CCOC(=O)c1sc2nc(C)cc(-c3ccccc3)c2c1N	-1.6	16.7	-9.6	2.7	2.3	32.2	nt	nt	nt
